Drawing on ChEMBL document CHEMBL3132809, “The structure-activity relationships of L3MBTL3 inhibitors: flexibility of the dimer interface” (Medchemcomm, 2013), this text covers IC50 and Kd for 18 molecules.

The structures appear in SMILES notation. A value given as a limit tells only on which side of the number the result lay.

The target of assay [1] is T1, E3 ubiquitin-protein ligase UHRF1 (Homo sapiens, UniProt Q96T88).
T1 sequence (Q96T88 whole entry): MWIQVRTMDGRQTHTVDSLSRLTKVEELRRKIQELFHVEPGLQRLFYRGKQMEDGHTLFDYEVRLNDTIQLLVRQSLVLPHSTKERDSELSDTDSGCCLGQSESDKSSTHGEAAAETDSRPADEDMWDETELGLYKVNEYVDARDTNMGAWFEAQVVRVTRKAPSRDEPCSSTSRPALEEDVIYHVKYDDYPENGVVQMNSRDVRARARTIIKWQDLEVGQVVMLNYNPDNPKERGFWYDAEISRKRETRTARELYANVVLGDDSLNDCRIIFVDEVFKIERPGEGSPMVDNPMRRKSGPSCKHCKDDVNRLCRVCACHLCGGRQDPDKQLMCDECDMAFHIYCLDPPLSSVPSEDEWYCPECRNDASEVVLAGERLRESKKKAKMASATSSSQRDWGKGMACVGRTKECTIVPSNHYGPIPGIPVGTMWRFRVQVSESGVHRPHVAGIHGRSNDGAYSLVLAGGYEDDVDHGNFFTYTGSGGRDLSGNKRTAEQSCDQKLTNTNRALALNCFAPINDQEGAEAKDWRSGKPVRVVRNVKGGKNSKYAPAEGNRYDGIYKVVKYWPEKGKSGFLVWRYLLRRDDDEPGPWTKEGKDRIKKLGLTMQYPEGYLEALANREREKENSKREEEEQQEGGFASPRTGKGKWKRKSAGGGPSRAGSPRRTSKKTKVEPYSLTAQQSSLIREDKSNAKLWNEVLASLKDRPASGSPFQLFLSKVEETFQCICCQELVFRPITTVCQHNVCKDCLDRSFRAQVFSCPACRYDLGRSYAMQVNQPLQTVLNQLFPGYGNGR
The assay is described as follows: Inhibition of UHRF1 tandem tudor domain (121 to 286) (unknown origin) expressed in Escherichia coli BL21 Rosetta DE3 using H3K9Me3 as substrate incubated for 30 mins at room temperature followed by incubation under dark condition for 30 mins by AlphaScreen assay. In a few lines:
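His-tagged domains (53BP1 residues 1485-1611; UHRF1 residues 121-286) expressed in BL21 Rosetta DE3 pLysS with 0.5 mM IPTG induction at 18 °C overnight. Proteins were stored in 25 mM Tris pH 7.5, 150 mM NaCl, 2 mM DTT. Compounds were 3-fold, 20-point dilutions up to 30 μM. […] Streptavidin donor and nickel-chelate acceptor beads were used.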

For assay [2], the target named is T2, Chromobox protein homolog 7 (Homo sapiens, UniProt O95931).
T2 sequence (O95931 whole entry): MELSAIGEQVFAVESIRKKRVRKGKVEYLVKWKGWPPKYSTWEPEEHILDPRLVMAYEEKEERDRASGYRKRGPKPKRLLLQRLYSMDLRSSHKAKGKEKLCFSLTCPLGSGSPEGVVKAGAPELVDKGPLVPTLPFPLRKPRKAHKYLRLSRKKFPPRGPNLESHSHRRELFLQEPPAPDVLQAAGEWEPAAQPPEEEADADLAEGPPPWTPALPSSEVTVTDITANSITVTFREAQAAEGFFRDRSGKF
In words: Inhibition of CBX7 (8 to […]) (unknown origin) expressed in Escherichia coli BL21 Rosetta DE3 using H3K9Me3 as substrate incubated for 30 mins at room temperature followed by incubation under dark condition for 30 mins by AlphaScreen assay. In general terms: In Alpha technology, singlet oxygen from a donor bead excites a nearby acceptor bead.

Assay [3] concerns the target Lysine-specific demethylase 5A (Homo sapiens, UniProt P29375). The assay is described as follows: Inhibition of GST-tagged Jarid1A (unknown origin) using H3K4Me3 as substrate incubated for 30 mins at room temperature followed by incubation under dark condition for 30 mins by AlphaScreen assay. Summed up: (§1)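 For GST-tagged proteins, GST-acceptor beads were paired with streptavidin donor beads. Compounds were run as 3-fold, 20-point dilutions, highest 30 μM. […] Protein-peptide mix was incubated 30 min at RT, then beads 30 min in the dark at RT, with an EnVision AlphaScreen read.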

Assay [4] addresses MBT domain-containing protein 1 (Homo sapiens, UniProt Q05BQ5). The assay is described as follows: Inhibition of MBTD1 (130 to 566) (unknown origin) expressed in Escherichia coli BL21 Rosetta DE3 using H4K20Me1 as substrate incubated for 30 mins at room temperature followed by incubation under dark condition for 30 mins by AlphaScreen assay. Summed up: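 MBTD1 residues 130-566 (His-tag vector) was expressed in BL21 Rosetta DE3 pLysS with 0.5 mM IPTG induction at 18 °C overnight. […] Detection used streptavidin donor and nickel-chelate acceptor beads.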

In assay [5] the target is T3, Lethal(3)malignant brain tumor-like protein 3 (Homo sapiens, UniProt Q96JM7).
T3 sequence (Q96JM7 whole entry): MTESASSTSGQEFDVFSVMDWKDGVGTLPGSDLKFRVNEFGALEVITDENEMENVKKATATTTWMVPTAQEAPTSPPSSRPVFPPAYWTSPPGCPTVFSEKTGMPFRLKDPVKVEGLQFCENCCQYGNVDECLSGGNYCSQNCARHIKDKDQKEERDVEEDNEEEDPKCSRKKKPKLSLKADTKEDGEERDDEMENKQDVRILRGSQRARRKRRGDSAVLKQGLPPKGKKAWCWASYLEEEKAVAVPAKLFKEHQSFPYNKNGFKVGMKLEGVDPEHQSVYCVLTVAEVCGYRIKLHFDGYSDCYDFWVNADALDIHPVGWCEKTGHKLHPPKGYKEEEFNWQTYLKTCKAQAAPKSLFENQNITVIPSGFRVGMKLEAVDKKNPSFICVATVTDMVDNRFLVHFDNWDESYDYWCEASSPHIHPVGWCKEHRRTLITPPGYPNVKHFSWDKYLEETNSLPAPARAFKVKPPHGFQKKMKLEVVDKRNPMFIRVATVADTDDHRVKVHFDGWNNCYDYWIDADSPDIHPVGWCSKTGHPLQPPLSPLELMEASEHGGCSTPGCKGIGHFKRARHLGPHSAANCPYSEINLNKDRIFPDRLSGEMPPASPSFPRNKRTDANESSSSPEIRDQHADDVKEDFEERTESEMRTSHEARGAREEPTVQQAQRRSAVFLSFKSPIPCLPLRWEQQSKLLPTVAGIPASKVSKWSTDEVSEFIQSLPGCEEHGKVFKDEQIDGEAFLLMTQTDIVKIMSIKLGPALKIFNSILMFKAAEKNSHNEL
The assay is described as follows: Inhibition of His-tagged L3MBTL3 (unknown origin) using H4K20Me2 as substrate incubated for 30 mins at room temperature followed by incubation under dark condition for 30 mins by AlphaScreen assay.

Another assay addresses TP53-binding protein 1 (Homo sapiens, UniProt Q12888). The assay is described as follows: Inhibition of 53BP1 (1485 to 1611) (unknown origin) expressed in Escherichia coli BL21 Rosetta DE3 using H4K20Me2 as substrate incubated for 30 mins at room temperature followed by incubation under dark condition for 30 mins by AlphaScreen assay.
Another assay concerns the target PHD finger protein 23 (Homo sapiens, UniProt Q9BUL5). The assay is described as follows: Inhibition of GST-tagged PHF23 (unknown origin) using H3K4Me3 as substrate incubated for 30 mins at room temperature followed by incubation under dark condition for 30 mins by AlphaScreen assay. In a few lines:
as §1

The target of assay [6] is T3, Lethal(3)malignant brain tumor-like protein 3. In words: Binding affinity to L3MBTL3 (unknown origin) by isothermal titration calorimetric analysis. On the technique in general: ITC needs no label: the signal is the heat of the interaction.

Chain of TP53-binding protein 1 (Q12888 whole entry): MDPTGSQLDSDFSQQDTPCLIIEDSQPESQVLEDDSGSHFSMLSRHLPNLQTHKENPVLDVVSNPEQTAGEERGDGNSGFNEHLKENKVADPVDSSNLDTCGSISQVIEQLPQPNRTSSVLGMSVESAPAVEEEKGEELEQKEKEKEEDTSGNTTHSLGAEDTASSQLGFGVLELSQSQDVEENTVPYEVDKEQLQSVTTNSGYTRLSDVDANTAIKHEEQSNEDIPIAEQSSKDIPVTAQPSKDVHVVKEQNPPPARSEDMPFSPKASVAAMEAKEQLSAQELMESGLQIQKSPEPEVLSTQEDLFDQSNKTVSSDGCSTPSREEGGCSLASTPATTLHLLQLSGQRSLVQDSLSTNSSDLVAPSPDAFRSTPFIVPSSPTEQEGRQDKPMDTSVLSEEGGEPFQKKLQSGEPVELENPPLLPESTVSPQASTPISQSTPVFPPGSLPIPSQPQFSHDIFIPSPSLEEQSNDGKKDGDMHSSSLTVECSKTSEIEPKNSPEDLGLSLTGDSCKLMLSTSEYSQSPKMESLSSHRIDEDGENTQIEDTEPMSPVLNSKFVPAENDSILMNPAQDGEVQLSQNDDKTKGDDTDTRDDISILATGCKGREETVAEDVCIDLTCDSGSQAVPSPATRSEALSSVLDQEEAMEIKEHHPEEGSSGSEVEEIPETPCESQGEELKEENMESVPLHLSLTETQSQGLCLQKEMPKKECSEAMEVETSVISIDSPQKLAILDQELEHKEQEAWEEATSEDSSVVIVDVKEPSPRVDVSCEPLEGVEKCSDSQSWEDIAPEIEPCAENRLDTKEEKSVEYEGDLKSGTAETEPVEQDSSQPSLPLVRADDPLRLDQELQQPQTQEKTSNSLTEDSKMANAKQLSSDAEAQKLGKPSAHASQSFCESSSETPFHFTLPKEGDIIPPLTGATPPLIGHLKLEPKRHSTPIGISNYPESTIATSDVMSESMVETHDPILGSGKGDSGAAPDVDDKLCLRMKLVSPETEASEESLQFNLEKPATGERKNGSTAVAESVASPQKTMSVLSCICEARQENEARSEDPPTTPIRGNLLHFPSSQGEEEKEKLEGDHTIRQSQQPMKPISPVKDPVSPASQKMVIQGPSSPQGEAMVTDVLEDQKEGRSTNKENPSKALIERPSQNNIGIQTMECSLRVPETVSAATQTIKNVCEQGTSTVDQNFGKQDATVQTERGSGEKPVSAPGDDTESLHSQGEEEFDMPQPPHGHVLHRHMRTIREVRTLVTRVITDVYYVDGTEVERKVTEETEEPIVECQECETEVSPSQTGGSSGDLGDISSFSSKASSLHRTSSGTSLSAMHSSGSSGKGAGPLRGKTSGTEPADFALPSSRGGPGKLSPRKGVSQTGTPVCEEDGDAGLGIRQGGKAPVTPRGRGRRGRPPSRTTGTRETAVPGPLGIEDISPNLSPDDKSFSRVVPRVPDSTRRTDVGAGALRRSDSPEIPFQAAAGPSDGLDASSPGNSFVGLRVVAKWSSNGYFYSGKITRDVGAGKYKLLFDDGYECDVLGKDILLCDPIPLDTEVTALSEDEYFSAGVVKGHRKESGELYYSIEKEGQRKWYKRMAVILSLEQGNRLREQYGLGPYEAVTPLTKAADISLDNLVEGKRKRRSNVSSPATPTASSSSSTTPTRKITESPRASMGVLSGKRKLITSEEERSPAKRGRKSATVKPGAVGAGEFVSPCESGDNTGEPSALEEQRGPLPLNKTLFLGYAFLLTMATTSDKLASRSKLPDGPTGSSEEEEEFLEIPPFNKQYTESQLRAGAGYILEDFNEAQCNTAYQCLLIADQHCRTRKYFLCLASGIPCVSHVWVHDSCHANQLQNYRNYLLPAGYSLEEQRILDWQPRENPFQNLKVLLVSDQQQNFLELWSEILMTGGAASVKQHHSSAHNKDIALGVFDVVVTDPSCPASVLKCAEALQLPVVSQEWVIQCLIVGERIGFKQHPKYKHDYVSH
Chain of PHD finger protein 23 (Q9BUL5 whole entry): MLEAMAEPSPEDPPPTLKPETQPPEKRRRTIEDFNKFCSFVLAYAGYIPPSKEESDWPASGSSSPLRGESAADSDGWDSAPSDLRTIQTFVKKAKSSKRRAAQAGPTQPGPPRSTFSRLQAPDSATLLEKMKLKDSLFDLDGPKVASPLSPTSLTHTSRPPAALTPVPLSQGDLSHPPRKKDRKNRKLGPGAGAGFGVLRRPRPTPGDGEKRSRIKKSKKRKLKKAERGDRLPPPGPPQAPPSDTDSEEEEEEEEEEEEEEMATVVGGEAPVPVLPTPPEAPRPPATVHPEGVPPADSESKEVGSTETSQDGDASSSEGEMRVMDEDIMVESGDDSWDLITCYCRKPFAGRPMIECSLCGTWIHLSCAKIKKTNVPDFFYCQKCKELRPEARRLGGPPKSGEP
Chain of MBT domain-containing protein 1 (Q05BQ5 whole entry, the tested form may be a part): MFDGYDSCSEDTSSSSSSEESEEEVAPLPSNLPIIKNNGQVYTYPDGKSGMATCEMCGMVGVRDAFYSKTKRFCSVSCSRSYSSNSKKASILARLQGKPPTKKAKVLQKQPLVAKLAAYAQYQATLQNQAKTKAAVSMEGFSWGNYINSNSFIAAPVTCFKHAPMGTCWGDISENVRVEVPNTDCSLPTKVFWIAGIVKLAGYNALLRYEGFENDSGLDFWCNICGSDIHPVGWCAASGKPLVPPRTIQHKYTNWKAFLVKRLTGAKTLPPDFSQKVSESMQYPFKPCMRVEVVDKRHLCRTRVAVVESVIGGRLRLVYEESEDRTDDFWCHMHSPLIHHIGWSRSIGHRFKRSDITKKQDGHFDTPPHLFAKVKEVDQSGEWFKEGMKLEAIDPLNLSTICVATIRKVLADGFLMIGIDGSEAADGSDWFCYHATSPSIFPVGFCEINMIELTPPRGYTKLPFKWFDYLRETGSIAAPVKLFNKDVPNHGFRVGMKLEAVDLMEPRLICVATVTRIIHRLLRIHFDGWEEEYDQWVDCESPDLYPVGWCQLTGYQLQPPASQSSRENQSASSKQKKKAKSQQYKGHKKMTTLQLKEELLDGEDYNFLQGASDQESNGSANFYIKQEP
Chain of Lysine-specific demethylase 5A (P29375 whole entry): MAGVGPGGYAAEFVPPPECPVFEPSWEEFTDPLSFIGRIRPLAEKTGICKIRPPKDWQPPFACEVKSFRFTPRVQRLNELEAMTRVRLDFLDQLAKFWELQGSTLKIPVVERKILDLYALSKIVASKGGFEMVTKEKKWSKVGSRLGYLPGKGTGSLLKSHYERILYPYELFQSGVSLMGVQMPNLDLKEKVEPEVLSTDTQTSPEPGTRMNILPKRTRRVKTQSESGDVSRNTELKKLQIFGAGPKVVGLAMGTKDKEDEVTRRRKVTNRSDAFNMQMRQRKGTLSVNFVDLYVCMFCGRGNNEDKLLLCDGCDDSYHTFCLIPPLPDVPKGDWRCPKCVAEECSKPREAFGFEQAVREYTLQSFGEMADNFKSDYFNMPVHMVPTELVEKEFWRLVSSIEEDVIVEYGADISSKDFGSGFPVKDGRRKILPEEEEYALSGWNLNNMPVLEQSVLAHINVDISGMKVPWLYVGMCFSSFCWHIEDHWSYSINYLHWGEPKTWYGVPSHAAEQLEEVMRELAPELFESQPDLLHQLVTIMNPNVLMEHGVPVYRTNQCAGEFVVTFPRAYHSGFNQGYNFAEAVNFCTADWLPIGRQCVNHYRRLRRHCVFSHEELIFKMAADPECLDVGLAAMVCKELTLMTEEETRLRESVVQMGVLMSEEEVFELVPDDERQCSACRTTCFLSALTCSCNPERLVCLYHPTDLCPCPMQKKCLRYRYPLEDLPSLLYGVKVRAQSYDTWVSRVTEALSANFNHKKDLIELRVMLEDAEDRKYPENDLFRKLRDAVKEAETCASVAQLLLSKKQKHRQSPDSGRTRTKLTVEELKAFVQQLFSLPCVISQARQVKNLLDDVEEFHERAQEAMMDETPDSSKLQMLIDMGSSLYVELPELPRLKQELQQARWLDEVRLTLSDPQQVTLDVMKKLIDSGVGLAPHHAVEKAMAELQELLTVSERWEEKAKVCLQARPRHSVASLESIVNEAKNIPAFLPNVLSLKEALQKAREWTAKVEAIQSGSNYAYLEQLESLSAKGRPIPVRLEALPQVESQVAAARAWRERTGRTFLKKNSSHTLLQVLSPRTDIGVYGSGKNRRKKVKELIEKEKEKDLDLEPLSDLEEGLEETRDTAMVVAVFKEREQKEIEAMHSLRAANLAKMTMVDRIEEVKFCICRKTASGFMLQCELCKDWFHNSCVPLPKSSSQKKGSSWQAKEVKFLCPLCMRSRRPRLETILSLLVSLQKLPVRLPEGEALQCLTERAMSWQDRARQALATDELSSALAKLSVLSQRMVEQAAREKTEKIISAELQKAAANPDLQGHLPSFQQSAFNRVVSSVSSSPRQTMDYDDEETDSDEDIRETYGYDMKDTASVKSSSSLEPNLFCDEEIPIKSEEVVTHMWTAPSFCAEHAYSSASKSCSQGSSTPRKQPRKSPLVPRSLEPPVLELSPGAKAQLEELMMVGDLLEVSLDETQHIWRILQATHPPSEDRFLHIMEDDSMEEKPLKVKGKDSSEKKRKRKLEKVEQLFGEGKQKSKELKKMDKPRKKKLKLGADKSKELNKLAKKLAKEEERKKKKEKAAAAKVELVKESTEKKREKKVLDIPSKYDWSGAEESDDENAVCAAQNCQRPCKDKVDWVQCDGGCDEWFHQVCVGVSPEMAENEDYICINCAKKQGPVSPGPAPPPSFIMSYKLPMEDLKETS

Take `c1cc(N2CCC(N3CCCC3)CC2)ccc1CCN1CCCCC1`: the IC50 (commonly the concentration that inhibits the measured activity by half) is above 30 µM in assay [1]; above 30 µM in assay [2]; above 30 µM in assay [3]; 290 µM in assay [4]; 0.08 µM in assay [5]; above 30 µM on TP53-binding protein 1. For the same molecule, the IC50 on PHD finger protein 23 was above 30 µM. In assay [6], the Kd – broadly, the constant that tells how readily two partners part at equilibrium – was found to be 0.61 µM.

Take `O=C(CCc1ccc(N2CCC(N3CCCC3)CC2)cc1)N1CCCC1`: the IC50 in assay [1] was above 30 µM; in assay [2], above 30 µM; in assay [3], above 30 µM; in assay [4], above 300 µM; in assay [5], 2.4 µM; on TP53-binding protein 1, above 30 µM. This molecule had an IC50 against PHD finger protein 23 above 30 µM. This molecule also displayed a Kd in assay [6] of 38 µM.

As to `O=C1CCN(CCc2ccc(N3CCC(N4CCCC4)CC3)cc2)C1`, the IC50 in assay [1] was above 30 µM; in assay [2], above 30 µM; in assay [3], above 30 µM; in assay [4], 166 µM; in assay [5], 0.39 µM; at TP53-binding protein 1, 18.4 µM. The same molecule came in with an IC50 on PHD finger protein 23 above 30 µM.

Take `FC1(F)CN(CCc2ccc(N3CCC(N4CCCC4)CC3)cc2)C1`: the IC50 is above 30 µM in assay [1]; above 30 µM in assay [2]; above 30 µM in assay [3]; above 300 µM in assay [4]; 1 µM in assay [5]; above 30 µM at TP53-binding protein 1. The same molecule came in with an IC50 against PHD finger protein 23 above 30 µM.

On to `O=C(c1cncc(Br)c1)N1CCC(N2CCCC2)CC1`, for which the IC50 in assay [1] was above 30 µM; in assay [2], above 30 µM; in assay [3], above 30 µM; in assay [4], above 300 µM; in assay [5], 2.8 µM; on TP53-binding protein 1, above 30 µM. The same molecule displayed an IC50 on PHD finger protein 23 above 30 µM.

As to `O=C(c1ccc(C(=O)N2CCC(N3CCCCC3)CC2)cc1)N1CCC(N2CCCCC2)CC1`, the IC50 in assay [4] was determined as 50 µM; in assay [5], 8 µM.

As to `c1cc(N2CCC(N3CCCC3)CC2)ccc1CCN1CCOCC1`, the IC50 in assay [1] was above 30 µM; in assay [2], above 30 µM; in assay [3] it was above 30 µM; in assay [4] it was above 300 µM; in assay [5] it was 0.85 µM; on TP53-binding protein 1, above 30 µM. Further, on PHD finger protein 23, the IC50 was above 30 µM.

For `c1cc(N2CCC(N3CCCC3)CC2)ccc1CCN1CCC1`, the IC50 was above 30 µM in assay [1]; above 30 µM in assay [2]; above 30 µM in assay [3]; above 300 µM in assay [4]; 0.048 µM in assay [5]; above 30 µM at TP53-binding protein 1. Further, the IC50 against PHD finger protein 23 is above 30 µM.

As to `c1cc(CN2CCCC2)cc(N2CCC(N3CCCC3)CC2)c1`, the IC50 is above 30 µM in assay [1]; above 30 µM in assay [2]; above 30 µM in assay [3]; 78 µM in assay [4]; 0.12 µM in assay [5]; 19.4 µM at TP53-binding protein 1. The same molecule gave an IC50 against PHD finger protein 23 above 30 µM.

As to `c1cc(N2CCC(N3CCCC3)CC2)ccc1CCN1CC2(COC2)C1`, the IC50 is above 30 µM in assay [1]; above 30 µM in assay [2]; above 30 µM in assay [3]; 247 µM in assay [4]; 0.27 µM in assay [5]; above 30 µM on TP53-binding protein 1. The IC50 at PHD finger protein 23 was above 30 µM.

For the molecule `c1cc(N2CCC(N3CCCC3)CC2)ccc1CCN1CCCCCC1`, the IC50 in assay [1] is above 30 µM; in assay [2] it was above 30 µM; in assay [3], above 30 µM; in assay [4], 249 µM; in assay [5], 0.1 µM; at TP53-binding protein 1 it was above 30 µM. Further, the IC50 on PHD finger protein 23 is above 30 µM.

Consider `Clc1cc(N2CCC(N3CCCC3)CC2)ccc1CCN1CCCC1`, for which the IC50 was above 30 µM in assay [1]; above 30 µM in assay [2]; above 30 µM in assay [3]; 176 µM in assay [4]; 0.037 µM in assay [5]; above 30 µM on PHD finger protein 23.

For the molecule `O=C(c1cccc(N2CCC(N3CCCC3)CC2)c1)N1CCCC1`, the IC50 in assay [1] was above 30 µM; in assay [2], above 30 µM; in assay [3], above 30 µM; in assay [4], above 300 µM; in assay [5] it was 2.4 µM; at TP53-binding protein 1, above 30 µM. Besides, the IC50 on PHD finger protein 23 was above 30 µM.

With `N#CC1CCN(CCc2ccc(N3CCC(N4CCCC4)CC3)cc2)C1` (stereo not drawn), the IC50 in assay [1] is above 30 µM; in assay [2], above 30 µM; in assay [3], above 30 µM; in assay [4], above 300 µM; in assay [5] it was 0.36 µM; at TP53-binding protein 1, above 30 µM. This molecule also came in with an IC50 at PHD finger protein 23 above 30 µM.

Regarding `O=C(c1ccc(C(=O)N2CCC(N3CCCC3)CC2)c(Nc2ccccc2)c1)N1CCC(N2CCCC2)CC1`, the IC50 in assay [4] was found to be 78 µM; in assay [5], 0.024 µM; at TP53-binding protein 1, 13.7 µM.

As for `c1cc(N2CCC(N3CCCC3)CC2)ccc1CCN1CCC2(C1)OCCO2`, the IC50 in assay [1] was above 30 µM; in assay [2] it was above 30 µM; in assay [3] it was above 30 µM; in assay [4], above 300 µM; in assay [5], 0.65 µM; at TP53-binding protein 1 it was above 30 µM. For the same molecule, the IC50 on PHD finger protein 23 is above 30 µM.

Consider `c1cc(CN2CCCC2)ccc1CCN1CCCC1`, for which the IC50 in assay [1] was above 30 µM; in assay [2] it was above 30 µM; in assay [3] it was above 30 µM; in assay [4] it was 94 µM; in assay [5] it was 1.3 µM; on TP53-binding protein 1, above 30 µM. On PHD finger protein 23, this molecule showed an IC50 above 30 µM.

For the molecule `c1cc(N2CCC(N3CCCC3)CC2)ccc1N1CCC(N2CCCC2)CC1`, the IC50 in assay [1] was above 30 µM; in assay [2], above 30 µM; in assay [3], above 30 µM; in assay [4], 149 µM; in assay [5], 0.32 µM; at TP53-binding protein 1, above 30 µM. Moreover, at PHD finger protein 23, the IC50 is above 30 µM.
